Sampled rows, rich in hits. Any-hit rate of the full collection: about 1.6%.
ABCB1 block – ABCB1 efflux pump inhibitors, primary screen, cell-based, multiplex, flow cytometry, ABCG2 counter-screen | ATP-dependent translocase ABCB1 (Homo sapiens), P08183 | CCRF-Adr cells, JC-1 efflux | inhibition, % at 6.6 µM | actives 0.067% (n = 190,000) | AID 1326, 2008; in the data active means inhibition above about 40%;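 further: 0% = vehicle and 100% = reference inhibitor; higher value means more JC-1 retained so stronger ABCB1 efflux block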
PHOSPHO1 inh – PubChem AID 1565; Phosphoethanolamine/phosphocholine phosphatase (Homo sapiens), Q8TCT1; inhibition, % at 13.3 µM; recombinant PHOSPHO1, absorbance phosphatase assay; actives 1.1% (n = 290,000); in the data active means inhibition above about 60%
p47phox inh – p47phox/p22phox peptide binding inhibitors, primary screen, biochemical, uHTS, NADPH oxidase regulatory subunit; fluorescence polarization, 2 h; inhibition, % at 24.7 µM; actives 0.53% (n = 220,000); AID 1274, 2008;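 active means inhibition above about 30%, limit read from the data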;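 further: 0% = p47phox with labelled peptide and 100% = labelled peptide alone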
HSV replic up – enhancers of HSV replication in host cells, fold increase, host cell viability | HSV replication augmentation in cells | maximum fold increase | actives 0.005% (n = 220,000) | AID 1956, 2009; in the data active means maximum fold increase above about 1.5; tested in PC3 cells
ABCG2 inh – ABCG2 efflux pump inhibitors, primary screen, multiplex with ABCB1, IgMXP3 cells, flow cytometry; JC-1 efflux; inhibition, % at 6.6 µM; actives 0.1% (n = 190,000);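 active means inhibition above 80%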;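 further: 0% = DMSO and 100% = nicardipine control wells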
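Test system: IgMXP3 (ABCG2) plus far-red-tagged CCRF-Adr (ABCB1) cells. Reagent: JC-1 dye as substrate. Timing: 10 min exposure at 25 °C with rotation, no wash. Measured by: flow cytometric JC-1 green MFI at 530 nm. Read-out: percent efflux inhibition, scaled nicardipine 100% to DMSO 0%. Control set: nicardipine and DMSO wells.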
PKD1 kinase inh – inhibitors of human PKD1 kinase, biochemical, fluorescence polarization. Serine/threonine-protein kinase D1 (Homo sapiens), Q15139. PKD1 kinase fluorescence polarization assay. inhibition, % (concentration not given with the values). actives 0.056% (n = 200,000); in the data active means inhibition above about 50%
* hit, by the source's call; i = inactive; ? = inconclusive; · = no result given; + = active, no number.

SMILES | ABCB1 block | PHOSPHO1 inh | p47phox inh | HSV replic up | ABCG2 inh | PKD1 kinase inh
COc1ccc(-n2nnnc2SCC(=O)Nc2ccc(OC)cc2OC)cc1 | · | 14 | · | · | · | ·
CCOC(=O)N1CCN(C(=O)c2ccccc2CCc2ccccc2)CC1 | 1 | 10 | 87* | i | 1 | -20
O=C1c2cccc3c([N+](=O)[O-])ccc(c23)C(=O)N1c1nccs1 | 2 | 97* | 3 | ? | 8 | -6
COc1ccc(N(C(=O)c2cccnc2)S(=O)(=O)c2cc(OC)ccc2OC)cc1 | · | 22 | · | · | · | ·
O=C(CNC(=O)OCc1ccccc1)NCC(=O)N1CCCC1C(=O)OCc1ccccc1 (stereo not drawn) | 0 | 18 | 0 | i | 0 | 4
COc1cc(C(=O)OCC(=O)N2CC(C)OC(C)C2)cc(OC)c1OC (stereo not drawn) | · | 19 | · | · | · | ·
COc1cc2nc(CN3CCN(C(c4ccccc4)c4ccccc4)CC3)[nH]c(=O)c2cc1OC | · | 40 | 63* | i | · | ·
Cc1cc(C(=O)CSc2nnc(-c3ccccc3)n2Cc2ccc3c(c2)OCO3)c(C)n1C | 0 | 95* | -4 | i | 2 | 6
COCCn1nnnc1C(c1cc2c(C)cc(C)cc2[nH]c1=O)N1CCCCCC1 (stereo not drawn) | 0 | -18 | -6 | i | 3 | -9
CC(=O)Nc1ccc(C(=O)OCC(=O)NC(=O)NC2CCCCC2)cc1 | 0 | -3 | 133* | i | 1 | -10
Brc1cccc(CNc2nc3ccccc3n2CCN2CCOCC2)c1 | 2 | 26 | -5 | i | 17 | 3
Cc1ccc(-n2cc(CNCCN3CCOC3=O)c(-c3cccc(C)c3)n2)cc1 | 8 | 3 | 1 | i | 9 | -1
COc1ccc(Nc2nnc(SCC(=O)c3cc(C)n(CC4CCCO4)c3C)s2)cc1 (stereo not drawn) | 0 | 98* | -24 | · | 3 | -5
CCCOC(=O)c1ccc(NS(=O)(=O)c2cccs2)cc1 | 0 | -10 | -8 | i | 0 | 12
O=C(COC(=O)CCCNC(=O)c1ccc(Cl)cc1)Nc1ccc(Br)cc1 | 0 | 7 | -17 | i | 2 | 6
Cc1nnc(SCC(=O)c2cc(C)n(C3CC3)c2C)s1 | 0 | 105* | 5 | i | 1 | -9
COc1cc(NC(=S)NCc2cccnc2)cc(OC)c1OC | 1 | 63* | -1 | i | 3 | 7
Cc1cc(C(=O)CSc2nc3ccccc3[nH]2)c(C)n1C | 0 | 51 | -12 | i | 6 | 0
CC(C)Cc1cc(CN2CCCC(CO)(Cc3cccc(Cl)c3)C2)[nH]n1 (stereo not drawn) | 1 | 20 | -9 | i | 3 | -5
O=C(CSc1nnc(-c2ccccn2)n1Cc1ccco1)c1ccc(-c2ccccc2)cc1 | 1 | 77* | -27 | i | 4 | 5
COc1ccc(-c2cnn3c4c(c(C)nc23)CCN4C(C)C)cc1OC | 0 | 62* | 2 | i | 1 | 3
COc1ccc(NS(=O)(=O)c2cccc(C(=O)N/N=C/c3ccc4c(c3)OCCO4)c2)cc1 | 0 | 21 | 31* | i | 5 | 7
O=C(Cn1c2c(c(-c3ccccc3)cc1=O)CCCC2)N1CCCCCC1 | 0 | 9 | -12 | i | 5 | -8
O=[N+]([O-])C1=CC=C2C(=NC3(CCCCC3)N2O)C1=NC1CCCCC1 | 0 | -45 | 48* | i | 0 | 13
COc1cccc(/C=N/NC(=O)CNC(=O)c2cccs2)c1O | · | 25 | -2 | i | · | ·
SMILES | ABCB1 block | PHOSPHO1 inh | p47phox inh | HSV replic up | ABCG2 inh | PKD1 kinase inh
COc1ccccc1CNC(=O)C(=O)c1cn(CC(=O)N2CCCC2)c2ccccc12 | · | 62* | · | · | · | ·
COc1ccc(N=Cc2sc(O)c3ccccc23)cc1 | 1 | 2 | -36 | ? | 4 | -6
O=C(Nc1ccc(F)cc1F)NC1CCCCCCC1 | · | 61* | · | · | · | ·
CC(=O)Nc1nnc(SCC(=O)NCC2CCCO2)s1 (stereo not drawn) | 0 | 86* | 2 | i | -1 | ·
COc1cc(CNn2c(C)n[nH]c2=S)cc(Cl)c1OCc1ccccc1 | -1 | 84* | -5 | i | -5 | -1
CC1CCN(CCCNC(=O)c2ccc(N3CCCC3=O)cc2)CC1 | · | 64* | · | · | · | ·
Cc1cc(C)c(S(=O)(=O)NCC2CCC(C(=O)NCCCN3CCOCC3)CC2)c(C)c1 (stereo not drawn) | 0 | 5 | 39* | i | 0 | -11
CCN1CCCC(Sc2nc3c([nH]2)c(=S)n(C)c(=O)n3C)C1 (stereo not drawn) | · | 20 | -4 | i | · | ·
Cc1ccc(/C=N/NC(=S)N2CCOCC2)cc1 | 1 | 62* | -3 | i | 3 | -6
Cc1ccc(C(OCC(C)(C)C[N+](C)(C)C)c2ccccc2)cc1 (stereo not drawn) | 0 | -5 | 3 | i | 4 | -9
COc1ccccc1NC(=O)CSc1nnc(COc2ccc(Cl)cc2)n1Cc1ccco1 | 2 | 34 | -14 | i | 8 | -3
O=C(CCNS(=O)(=O)/C=C/c1ccccc1)NCCc1c[nH]c2ccccc12 | · | 43 | · | · | · | ·
Cc1cccc(NC(=O)Cn2c(O)c(N=NC(=O)c3ccccc3O)c3ccccc32)c1 | 0 | -4 | 33* | · | -5 | 12
C/C(N)=C(/C#N)C(=O)CSc1nc2ccc(C)cc2[nH]1 | 0 | 72* | -8 | i | 1 | -5
O=[N+]([O-])/C(C(Cl)=C(Cl)Cl)=C(\Nc1ccc(F)cc1)n1cncn1 | 0 | 93* | -9 | i | 0 | 0
CC(=O)Nc1ccc(NC(=O)COC(=O)Cc2cccs2)cc1 | 0 | 5 | -4 | i | 9 | 0
CCN(CC(=O)Nc1ccc(NC(C)=O)cc1)c1ccc(C(F)(F)F)cn1 | 0 | 4 | 0 | i | 1 | -7
CCOC(=O)C(C(=O)OCC)c1cc(Br)c2noc3c2c1C(=O)c1ccccc1-3 | 156* | 35 | 0 | · | + | -8
Cc1c(C(=O)Nc2ccc(C(F)(F)F)cc2)sc2ncn(CC(=O)N3CCN(c4ccccn4)CC3)c(=O)c12 | · | 33 | · | · | · | ·
CC1CCC2(CC1)NC(=O)N(CC(=O)NC(=O)Nc1ccc3c(c1)OCCO3)C2=O (stereo not drawn) | · | 8 | -3 | i | · | ·
CCn1c(SCC(=O)N/N=C/C(C)=C\c2ccco2)nnc1-c1ccccc1 | 0 | 0 | -7 | i | 8 | -9
Clc1ccc(OCc2nnc(-c3ccccc3Br)o2)c(Cl)c1 | 0 | 24 | 43* | i | 0 | -2

High-throughput results (PubChem BioAssay)
